Ins promoter up – MIN6 insulin promoter up-regulation | MIN6 insulin promoter-GFP reporter, high-content imaging; stronger effect = higher value | actives 0.3% (n = 190,000) | z-score at 5 µM;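 active means z-score above 3 at 5 µM with at least 500 cells counted in the well; inconclusive means wells under 500 cells, flagged as cytotoxic or low count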
DDE Tn6 FP inh – disrupts Tn6 cyclic peptide binding to fibrin D-Dimer-E complex. P02675. Fibrin DD(E) TRITC-Tn6 fluorescence polarization displacement. inhibition, % at 8.3 µM. actives 0.21% (n = 370,000). AID 720509;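 active means inhibition above a per-campaign cutoff: mean of compounds within control limits plus 3 SD, cut at about 15% in these data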;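 further: 0% = median of all compound wells on the plate and 100% = blocking peptide control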
ABCB1 block – human ABCB1 inhibition, ABCG2 as counter-screen. actives 0.067% (n = 190,000). AID 1326. P08183. CCRF-Adr cells, JC-1 efflux, flow cytometry. inhibition, % at 6.6 µM; in the data active means inhibition above about 40%;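 further: 0% = vehicle and 100% = reference inhibitor; higher value means more JC-1 retained so stronger ABCB1 efflux block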
Tn7 DDE FP – DD(E)-Tn7 binding inhibition, primary FP screen; inhibition, % at 8.3 µM; actives 0.13% (n = 370,000); FP displacement of FITC-Tn7 peptide from fibrin DD(E); 0% = median of compound wells per plate;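 active means inhibition above the mean of compounds falling within the control limits plus 3 SD of them, cut at about 14% in these data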;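 further: 0% = plate median of compound wells and 100% = 10 µM Aha-Tn7 peptide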
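Measure: % inhibition scaled between sample-field median and high-control FP; Test system: human fibrin DD(E); Quantity: 2 µM final DD(E) protein; Doses: one dose, 8.3 µM nominal; Schedule: compound with protein 10 min, then 3 h after probe, room temperature; Detection: fluorescence polarization; Medium: Tris buffer with calcium and detergent, pH 7.8.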
ABCG2 inh – blocks JC-1 efflux by human ABCG2 transporter. inhibition, % at 6.6 µM. actives 0.1% (n = 190,000). AID 1325. IgMXP3 cells, flow cytometry;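 active means inhibition above 80%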;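 further: 0% = DMSO and 100% = nicardipine control wells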
Target sequence (Q9UNQ0 whole entry, looked up): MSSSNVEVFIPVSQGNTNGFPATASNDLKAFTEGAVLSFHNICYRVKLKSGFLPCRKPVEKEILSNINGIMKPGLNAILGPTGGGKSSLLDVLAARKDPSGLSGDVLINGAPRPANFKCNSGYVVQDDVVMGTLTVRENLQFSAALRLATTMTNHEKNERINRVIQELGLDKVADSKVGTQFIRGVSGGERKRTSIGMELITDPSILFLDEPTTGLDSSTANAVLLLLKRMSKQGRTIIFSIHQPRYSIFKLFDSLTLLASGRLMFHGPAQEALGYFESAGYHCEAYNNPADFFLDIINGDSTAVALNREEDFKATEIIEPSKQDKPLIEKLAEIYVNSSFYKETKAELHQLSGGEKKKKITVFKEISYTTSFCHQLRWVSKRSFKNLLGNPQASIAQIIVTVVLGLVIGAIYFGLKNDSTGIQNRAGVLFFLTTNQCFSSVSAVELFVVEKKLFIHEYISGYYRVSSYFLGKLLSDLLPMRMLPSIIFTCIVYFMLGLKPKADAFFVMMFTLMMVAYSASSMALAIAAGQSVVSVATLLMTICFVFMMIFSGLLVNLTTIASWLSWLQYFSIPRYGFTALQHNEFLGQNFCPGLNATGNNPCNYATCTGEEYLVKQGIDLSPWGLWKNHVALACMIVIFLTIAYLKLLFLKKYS
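Test system: IgMXP3 cells (ABCG2) mixed with DDAO far-red-labelled CCRF-Adr cells (ABCB1). Reagent: JC-1 transporter substrate. Compound dosing: single test compound dose, 6.6 µM final. Times: 10 min compound exposure, 25 °C. Detection: flow cytometry of retained JC-1 fluorescence. Read-out basis: efflux inhibition in percent versus controls. Controls: nicardipine and DMSO wells.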
GRK2 inh – inhibitors of human GRK2 displacing RNA aptamer | P25098 | bead flow cytometry, FAM-aptamer displacement from GRK2 | inhibition of aptamer binding, % at 10 µM | actives 0.59% (n = 330,000) | AID 488847;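 active means inhibition of aptamer binding above 40%, roughly 3 SD of noise, on plates passing a quality check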;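 further: median bead fluorescence of bound FAM aptamer so fluorescent compounds give negative values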
GRK2 inh confirm – human GRK2 inhibition confirmation, cherry pick 1; bead-bound GRK2, FAM-aptamer displacement, flow cytometry; AID 504451; aptamer displacement, % at 10 µM; shares compounds with GRK2 inh; actives 4% (n = 2,000);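 active means aptamer displacement above 40%, near three times the noise of non-fluorescent compounds, on plates passing quality checks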;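 further: negative values mostly reflect intrinsic compound fluorescence rather than true enhancement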
Aptamer quench – quenches fluorescent RNA aptamer, GRK2 hit artifact. shares compounds with GRK2 inh. Fluorescent RNA aptamer beads, quenching, flow cytometry; stronger effect = higher value. fluorescence change (kMESF span), kMESF (concentration not given with the values). 110 tested, under 10 active. AID 504521;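 active means compounds whose bead fluorescence drops by more than 37 kMESF across the dose range, marking them as dye quenchers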
FAM quench CP1 – aptamer fluorescence quenching in GRK2 counter-screen; Carboxyfluorescein RNA aptamer on beads, flow cytometry quenching; stronger effect = lower value; fluorescence response (% of DMSO), % at 10 µM; AID 504580; 2,000 tested, under 10 active; shares compounds with GRK2 inh;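 active means compounds that quench the bead-bound fluorescent RNA probe, cutting fluorescence to under half of the solvent control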;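 further: counterscreen run without GRK2 so only probe quenching by compound is measured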
GRK2 CP2 – human GRK2 inhibition confirmation, cherry pick 2; shares compounds with GRK2 inh; bead-bound GRK2, FAM-aptamer displacement, flow cytometry; inhibition of aptamer binding, % at 10 µM; 360 tested, under 10 active;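 active means inhibition of aptamer binding above 40%, about triple the noise seen with nonglowing compounds, on plates passing quality control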;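 further: negative values mostly come from compounds that fluoresce themselves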
FAM quench SP – aptamer fluorescence quenching in GRK2 counter-screen. carboxyfluorescein RNA aptamer beads, flow cytometry quenching; stronger effect = lower value. fluorescence response vs DMSO, % at 10 µM. shares compounds with GRK2 inh. 360 tested, under 10 active. AID 588494;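 active means response vs DMSO under 50%, meaning signal dropped by over half, treated as fluorescence quencher; inconclusive means no clear call, values can overlap the other calls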;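 further: labelled aptamer on streptavidin beads without GRK2 as a quench counter-screen; 100% = bead fluorescence of DMSO wells and lower means quenching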
* hit, by the source's call; ? = inconclusive; / = no result given. An excerpt weighted towards active compounds, which were near 0.99% of everything screened.

SMILES	Ins promoter up	DDE Tn6 FP inh	ABCB1 block	Tn7 DDE FP	ABCG2 inh	GRK2 inh	GRK2 inh confirm	FAM quench CP1	others
CCOC(=O)C1=C(C(F)(F)F)Nc2ncnn2C1c1cccc(OC)c1OC (centres undefined)	0.11	-2	1	1	7	81*	/	/	GRK2 CP2=-9;FAM quench SP=101
CCC(=O)c1ccc(OCC(O)CN2CCc3ccccc3C2)cc1 (centres undefined)	/	1	/	3	/	54*	-1	103
Cc1c(C(O)(c2ccccc2)c2ccccc2)[n+]2ccccc2n1C	/	5	/	2	/	/	/	/
CC1CCN(c2ccc([N+](=O)[O-])cn2)CC1	0.49	1	0	5	2	55*	/	/	GRK2 CP2=3;FAM quench SP=98
Cc1csc(CNc2ncnc3ccc(-c4ccoc4)cc23)c1	/	-2	/	-3	/	49*	-2	100
Cc1cccc(-c2cccc3c4c([nH]c23)[C@@H]2C[C@H](N(C)C(=O)c3ccccc3C)[C@H]([C@H](C)O)C(=O)N2CC4)c1	/	-5	/	-3	/	/	/	/
COC(=O)c1cc(C(C)c2ccccc2O)n2ccccc12 (centres undefined)	/	8	/	8	/	/	/	/
Cc1ccsc1C(=O)OCC(=O)c1cc(C)n(C)c1C	/	3	/	-5	/	46*	/	/	GRK2 CP2=12;FAM quench SP=?
O=C(NCc1ccc(Cl)cc1)C(=O)c1cn(CC(=O)N2CCOCC2)c2ccccc12	/	-7	/	-12	/	45*	2	105
O=C(O)C(O)Cc1c[nH]c2ccccc12 (centres undefined)	/	-4	0	-5	0	67*	2	100
NC(=S)N1OC[C@@H]2COc3ccc4ccccc4c3[C@@H]21	-1	10	0	2	0	65*	1	95
CN(C)c1ccc(-n2cccc2)cc1	0.19	3	/	7	/	0	/	/	GRK2 CP2=-7;FAM quench SP=102
NS(=O)(=O)c1ccc(NC(=O)CSc2nc3ccccc3c(=O)n2Cc2ccncc2)cc1	/	7	/	-6	/	2	/	/
COc1cc(/C=C2\CCc3c2nc2ccccc2c3C(=O)O)cc(OC)c1OC	0.23	7	/	0	/	62*	45*	100	Aptamer quench=0.3
CCCCOCCCNC(=O)C[C@@H]1C[C@@]2(C(=O)OC)CC(C)(C)CC=C2N(Cc2ccco2)C1=O	/	-1	/	-7	/	/	/	/
C/C(Cc1ccccc1)=N\NC(=O)CNC(=O)c1ccc(Br)cc1	-0.09	0	0	1	7	78*	-13	89
COc1ccc(S(=O)(=O)N2CCN(C(=O)c3cc4c(s3)CCC4)CC2)cc1	/	3	/	0	/	82*	25	109
CNC(=S)N1CCC(c2nc3ccccc3s2)CC1	0.36	-6	0	-1	1	2	/	/
CCc1ccc2[nH]c(=O)c(C3C(C#N)=C(N)Oc4c3ccc3cccnc43)cc2c1 (centres undefined)	-1.3	-2	1	-1	10	1	/	/
COc1ccc(C2(CCN)CC(C)N(C)CC2C)cc1 (centres undefined)	0.2	6	0	6	0	0	/	/
CC1Sc2ccc(S(=O)(=O)CCC(=O)NCc3ccc(Cl)cc3)cc2NC1=O (centres undefined)	/	4	/	3	/	48*	2	103	GRK2 CP2=31;FAM quench SP=98
C[C@@H]1C(=O)N2N=Cc3ccccc3[C@H]2N2N=Cc3ccccc3[C@@H]12	/	4	/	1	/	/	/	/
C=CCN(C(=O)[C@@H](C1CC1)[C@@H](O)c1ccc(Cl)cc1)c1ccccc1	/	-2	/	2	/	/	/	/
Cc1nc(SCc2ccc(OCCC(C)C)cc2)n[nH]1	-0.67	-3	0	13	0	100*	2	95
CCOc1ccc(NC(=O)CN(C)C(=O)c2cc(-c3ccco3)nc3ccccc23)cc1OCC	/	-8	/	4	/	/	1	96
SMILES	Ins promoter up	DDE Tn6 FP inh	ABCB1 block	Tn7 DDE FP	ABCG2 inh	GRK2 inh	GRK2 inh confirm	FAM quench CP1	others
COc1ccc(-c2cc(C3CCN(C(=O)OC(C)(C)C)CC3)[nH]n2)cc1	0.09	-2	1	-1	4	/	/	/
O=C(O)c1cc(-c2ccc(/C=C3\NC(=O)N(c4ccccc4)C3=O)o2)ccc1Cl	0.69	-7	/	4	/	86*	20	102
O=C1CCC(=O)c2ccc3c4c(ccc1c24)CC3	/	6	/	1	/	/	/	/
Cc1ccc(S(=O)(=O)CCC(=O)NC2CCCC2)cc1	/	7	/	4	/	0	/	/	GRK2 CP2=0;FAM quench SP=100
Cc1ccc(C(=O)O)cc1N1CCCC1=O	-0.1	0	0	-6	1	61*	0	96
CCN(CC)CCNC(=O)CNC(=O)c1nn(-c2ccc(OC)cc2)c(=O)c2ccccc12	/	-2	/	6	/	0	1	95
CCOC(=O)c1cnc(SC2CC(=O)N(c3ccc(OC)c(OC)c3)C2=O)nc1N (centres undefined)	-0.18	0	1	8	2	45*	-4	98
CC[C@H]1OC(=O)[C@H](C)[C@@H](O[C@H]2C[C@@](C)(OC)[C@@H](O)[C@H](C)O2)[C@H](C)[C@@H](O[C@@H]2O[C@H](C)C[C@H](N(C)C)[C@H]2O)[C@](C)(OC)C[C@@H](C)C(=O)[C@H](C)[C@@H](O)[C@]1(C)O	-0.4	-1	/	4	-1	1	/	/
CCOC(=O)N1CCN(C(=O)C[C@H]2C[C@@]3(C(=O)OC)C(=C[C@H](COCc4ccccc4)O[C@@H]3C)N(Cc3ccccc3)C2=O)CC1	/	-1	/	-3	/	/	/	/

Screens: PubChem, several laboratories
